# This is one part of the list. A number with no mark means an inactive call.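 Rule for the calls: active = percent inhibition of p97 ATPase above a set limit, the primary screen's mean plus 3 SD (cut at about 15% in these data); inactive = the rest.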
# Molecular target: Transitional endoplasmic reticulum ATPase (Homo sapiens) (UniProt P55072)
# Experiment: p97 ATPase inhibitors, retest, confirmation, biochemical (AID 1517);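 note: 0% = DMSO wells and 100% = wells lacking p97 protein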
# Details: recombinant p97 ATPase, Kinase-Glo ATP luminescence; at 8 µM; active compounds read high
# Outline: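 Test system: recombinant p97 ATPase. Buffer or medium: Tris/MgCl2/EDTA/DTT buffer, pH 8.0. Compound dosing: one dose, 8 µM nominal final. Timing: 30 min pre-incubation, 3 h ATP reaction. Technique: Kinase-Glo luminescence. Measure: % inhibition versus DMSO and no-enzyme controls. Benchmarks: DMSO-only and no-enzyme wells. Replication: each compound tested in triplicate.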
# Chain of Transitional endoplasmic reticulum ATPase (Homo sapiens) (P55072 whole entry, looked up): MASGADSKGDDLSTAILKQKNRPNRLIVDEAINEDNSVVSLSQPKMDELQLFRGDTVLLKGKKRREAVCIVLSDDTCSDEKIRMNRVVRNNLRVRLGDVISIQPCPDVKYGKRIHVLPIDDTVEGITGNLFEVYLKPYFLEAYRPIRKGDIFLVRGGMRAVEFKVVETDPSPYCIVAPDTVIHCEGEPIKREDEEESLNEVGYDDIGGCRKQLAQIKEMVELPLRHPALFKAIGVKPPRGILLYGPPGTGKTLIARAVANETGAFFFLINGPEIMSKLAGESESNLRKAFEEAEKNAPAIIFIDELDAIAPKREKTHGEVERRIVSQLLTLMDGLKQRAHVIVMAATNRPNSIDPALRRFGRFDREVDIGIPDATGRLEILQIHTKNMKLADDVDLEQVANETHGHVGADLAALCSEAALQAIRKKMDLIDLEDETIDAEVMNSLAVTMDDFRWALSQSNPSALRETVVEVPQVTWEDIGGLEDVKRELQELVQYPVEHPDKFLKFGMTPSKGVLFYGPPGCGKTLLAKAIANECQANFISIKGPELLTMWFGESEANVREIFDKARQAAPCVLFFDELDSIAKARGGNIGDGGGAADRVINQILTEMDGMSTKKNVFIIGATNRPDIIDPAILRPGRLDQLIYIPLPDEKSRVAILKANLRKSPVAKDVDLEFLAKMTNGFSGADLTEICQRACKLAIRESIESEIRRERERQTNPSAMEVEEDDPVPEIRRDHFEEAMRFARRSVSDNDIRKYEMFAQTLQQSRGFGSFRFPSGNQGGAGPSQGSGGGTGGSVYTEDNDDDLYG
structure (smiles),measurement,value
O=c1[nH]c(CN2CC=C(c3ccccc3)CC2)nc2scc(-c3cccs3)c12,inhibition,10.8%

# Source: PubChem BioAssay AID1517 (The Scripps Research Institute Molecular Screening Center, 2009)
